Compound activity (PubChem BioAssay)
Ecoli rRNA inh = inhibits bacterial ribosomal RNA function over humanized ribosomes; E. coli WT GFP vs humanized-ribosome RFP mutants, fluorescence, 24 h; active compounds read low; DMSO median 0, no signal -100; 1.6% of 350,000 active; AID 720706; GFP signal change (wild-type ribosome), % (test concentration not listed);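 active = significant combined selectivity score with lowered wild-type GFP, culture density cut under 30%, mutant RFP and density less affected; inactive = any of these conditions unmet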
Vif imaging = inhibitors of HIV Vif; HEK293T cells, Vif self-association by quenched fluorescence, imaging, 24 h; inhibition, % at 7.49 µM; 0.35% of 340,000 active; AID 602346; in the data active = inhibition above about 50%, passing the limit was not always enough
Env fusion inh = HIV envelope-mediated fusion inhibition; HeLa-JRFL Env/CEM21 cell fusion, luciferase; inhibition, % at 12.3 µM; 1.1% of 360,000 active; AID 651610;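 active = mean replicate inhibition score of at least 50 and every replicate individually at or above 50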;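 note: 0% = plate neutral controls and 100% = maraviroc near 300 nM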
miR-122 sensor = miR-122 inhibition in Huh7 cells | 0.3% of 340,000 active | AID 602342 | activation (reporter increase), % at 12.5 µM | Huh7 miR-122 Renilla luciferase sensor, 48 h; neutral wells = 0, positive control = 100;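 active = mean replicate activation score at least 90 and every replicate individually at or above 90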;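 note: higher luciferase means less miR-122 activity so hits act as miR-122 inhibitors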
S100A4 inh HTS = blocks human S100A4 binding to myosin IIA peptide | inhibition, % at 10.7 µM | 0.14% of 360,000 active | P26447 | S100A4/TAMRA-MyoIIA peptide fluorescence polarization;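 active = mean inhibition of at least 70% across replicates, with every replicate also reaching that level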
Target sequence (P26447 whole entry, looked up): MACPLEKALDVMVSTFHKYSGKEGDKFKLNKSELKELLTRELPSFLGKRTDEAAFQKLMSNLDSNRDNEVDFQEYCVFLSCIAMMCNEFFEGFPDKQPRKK
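Assay system: human S100A4 monomer with TAMRA-labelled myosin IIA peptide / Buffer or medium: Calcium-containing HEPES buffer, pH 7.2 / Reagent: TAMRA-labelled myosin IIA heavy-chain peptide probe, 5 nM / Compound: one dose per compound / Timing: polarization read 5 min after assay mix addition, stable 5–60 min / Benchmarks: neutral control DMSO, positive control TFP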
FN deposition inh = fibronectin deposition inhibition; inhibition, % at 12.6 µM; AH1F fibroblasts, Alexa488-fibronectin deposition fluorescence, overnight; AID 743247; 0.086% of 350,000 active;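 active = mean inhibition across replicates of 30% or more, regardless of how many single replicates reach that level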;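 note: positive control wells lacked labelled fibronectin entirely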
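Material – AH1F fibroblast monolayer, labelled fibronectin deposition · Reagent – labelled fibronectin 24 nM · Timing – 1 h adhesion, overnight exposure · Measured by – fluorescence at 485 nm excitation, 525 nm emission · Read-out – inhibition of fibronectin deposition signal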
Starred values were filed as active, the others as inactive; [ ] = dose if it differs, or a comment. This is a sample that favours compounds with a hit; in the whole collection about 2.6% have one here.

What do the screens show for `COc1cccc(CNC(=O)[C@@H]2N[C@@H]3c4ccc(/C=C/c5ccccc5)c(=O)n4C[C@@H]3[C@H]2CO)c1`?
Ecoli rRNA inh: -9.9; miR-122 sensor: 2.9[16.7 µM]

How did COc1ccc(NCC(=O)N/N=C/c2c(C)nn(Cc3ccccc3)c2Cl)cc1 do in these assays?
Ecoli rRNA inh: -14.0*; Vif imaging: -2.0; Env fusion inh: -3.2; miR-122 sensor: -7.5; S100A4 inh HTS: 0.3; FN deposition inh: -3.5

Results for O=[N+]([O-])c1cccc2nc(-c3ccccc3)c(-c3ccccc3)nc12 ?
Ecoli rRNA inh: -7.6; Vif imaging: -3.4; Env fusion inh: -13.3; miR-122 sensor: -2.1; S100A4 inh HTS: -0.9; FN deposition inh: 5.0

Results for CCOC(=O)C1CCN(C(=S)Nc2ccccc2)CC1 ?
Ecoli rRNA inh: 2.9; Vif imaging: 39.0; Env fusion inh: -12.0; S100A4 inh HTS: 2.2; FN deposition inh: -20.4

How did C=CCn1c(SC(F)F)nc2scc(-c3ccco3)c2c1=O do in these assays?
Ecoli rRNA inh: 2.1; Vif imaging: 13.2; Env fusion inh: -22.4; miR-122 sensor: 84.1; S100A4 inh HTS: 0.0; FN deposition inh: 37.2*

Results for COc1ccccc1/C=C1/SC(=S)N(C(C)C(=O)NC2C=CS(=O)(=O)C2)C1=O (stereo unspecified) ?
Ecoli rRNA inh: -10.7; Vif imaging: 55.2*; Env fusion inh: -6.6; miR-122 sensor: -0.9; S100A4 inh HTS: -15.7; FN deposition inh: -2.1

Results for Cc1noc(C)c1S(=O)(=O)Nc1ccc2c(c1)C(=O)N([C@H](C)CO)C[C@H](C)[C@H](CN(C)S(=O)(=O)c1ccc(F)cc1)O2 ?
Ecoli rRNA inh: 1.5; Env fusion inh: 6.2[16.7 µM]; miR-122 sensor: 0.7[16.7 µM]; S100A4 inh HTS: -16.2

Results for COc1ccc(C#Cc2cccc(-c3nc(C(=O)N4CCN(Cc5ccccc5)CC4)cc4c3[C@H](CCO)N(S(=O)C(C)(C)C)C4)c2)cc1OC (stereo partly specified) ?
Ecoli rRNA inh: -5.0; FN deposition inh: -2.5

What do the screens show for `CCCCNS(=O)(=O)c1ccc2nc(SCC(=O)Nc3sccc3C#N)[nH]c2c1`?
Vif imaging: 12.9; Env fusion inh: 12.4; miR-122 sensor: 202.3*; FN deposition inh: -2.9

What do the screens show for `Cc1c(C)c(C)c(S(=O)(=O)NCCc2ccncc2)c(C)c1C`?
Ecoli rRNA inh: 1.7; Vif imaging: -10.3; Env fusion inh: -6.1; miR-122 sensor: -9.3; S100A4 inh HTS: 2.2; FN deposition inh: 0.0

How did COc1ccc(S(=O)(=O)Nc2cc3c4c(oc3c3ccccc23)CCCC4=O)cc1 do in these assays?
miR-122 sensor: 127.5*

Results for COc1c(Br)cc(Br)cc1/C=C1/C(=O)N=C(N)N1C ?
Ecoli rRNA inh: -10.6; Vif imaging: 95.5*; Env fusion inh: -12.8; miR-122 sensor: -1.3; S100A4 inh HTS: 5.1; FN deposition inh: -5.3

Results for COc1ccc2c3c([nH]c2c1)[C@H](CO)N(C)CC31CCN(C(=O)NC(C)C)CC1 ?
Ecoli rRNA inh: 1.1

What do the screens show for `Fc1ccc(-c2nnc(-c3ccc(F)cc3)o2)cc1`?
Ecoli rRNA inh: 17.1; Vif imaging: 28.8; Env fusion inh: -37.6; miR-122 sensor: -2.6; S100A4 inh HTS: 3.2; FN deposition inh: 12.0

How did CC1(C)Cc2ccccc2C(CSc2ccccc2C(=O)O)=N1 do in these assays?
Ecoli rRNA inh: -24.9*; Vif imaging: -1.4; Env fusion inh: -14.5; miR-122 sensor: -2.5; S100A4 inh HTS: 9.9; FN deposition inh: 27.7

What do the screens show for `CCCNC(=O)NC[C@@H]1[C@@H](c2ccc(C3=CCCC3)cc2)[C@@H](CO)N1C(=O)CC`?
Ecoli rRNA inh: -0.2; miR-122 sensor: 142.9*[16.7 µM]; S100A4 inh HTS: 19.5; FN deposition inh: -8.4

Results for COc1cccc(NC(=O)N(C)C[C@H]2Oc3cc(C#CC4(O)CCCC4)ccc3S(=O)(=O)N([C@H](C)CO)C[C@H]2C)c1 ?
Ecoli rRNA inh: -6.6; miR-122 sensor: 3.9[16.7 µM]; S100A4 inh HTS: 95.4*; FN deposition inh: -9.0

What do the screens show for `COc1ccc(CNc2ncnc3cc(OC)c(OC)cc23)cc1`?
Vif imaging: 3.6; miR-122 sensor: -2.9

How did O=C(CN(C1CCCCC1)S(=O)(=O)c1ccccc1)NCc1ccco1 do in these assays?
Env fusion inh: 28.8; miR-122 sensor: 1.1; FN deposition inh: 2.0

Results for CC1=C(C(=O)OC2CCCCCCC2)C(c2cccc(O)c2)NC(=O)N1 (stereo unspecified) ?
Ecoli rRNA inh: -33.4*; Vif imaging: 1.6; S100A4 inh HTS: -2.9

How did COc1ccc(NC(=O)Nc2ccc3c(c2)C(=O)N([C@H](C)CO)C[C@H](C)[C@@H](CN(C)S(=O)(=O)c2ccc(Cl)cc2)OCCCC[C@H](C)O3)cc1 do in these assays?
Ecoli rRNA inh: -0.8; Env fusion inh: 8.6[16.7 µM]; miR-122 sensor: -3.0[16.7 µM]; S100A4 inh HTS: 4.7; FN deposition inh: 11.3

What do the screens show for `COc1ccc(N(C(=O)c2ccco2)C(C(=O)NC2CCCC2)c2ccc(OC)c(OC)c2)cc1` (stereo unspecified)?
Ecoli rRNA inh: 3.0; Vif imaging: -9.1; Env fusion inh: 55.2*; miR-122 sensor: 0.7; S100A4 inh HTS: -9.4; FN deposition inh: 1.9

How did CO[C@H]1CN(C)C(=O)c2ccc(NS(=O)(=O)c3ccc(Oc4ccccc4)cc3)cc2OC[C@@H](C)NC[C@H]1C do in these assays?
Ecoli rRNA inh: -2.4; Env fusion inh: 2.4[16.7 µM]; S100A4 inh HTS: 3.2; FN deposition inh: -4.2

How did O=C(NN=C1CCCC1)c1cc(Cl)cc(Cl)c1O do in these assays?
Ecoli rRNA inh: -28.8*; Vif imaging: 11.1; Env fusion inh: 4.8; miR-122 sensor: -6.4; S100A4 inh HTS: -4.3; FN deposition inh: -2.1

How did O=C(Nc1ccc(Cl)cc1)OCCN1CCOCC1 do in these assays?
Ecoli rRNA inh: 0.4; Vif imaging: 9.8; Env fusion inh: 4.4; S100A4 inh HTS: 0.3; FN deposition inh: 0.5

Results for Cc1noc(C)c1NC(=O)Nc1ccc2c(c1)C(=O)N([C@@H](C)CO)C[C@@H](C)[C@@H](CN(C)S(=O)(=O)c1ccc(Cl)cc1)OCCCC[C@H](C)O2 ?
Ecoli rRNA inh: -1.4; Env fusion inh: -26.0[16.7 µM]; miR-122 sensor: 3.5[16.7 µM]; S100A4 inh HTS: -4.8; FN deposition inh: 0.9

Results for C/C=C/c1ccc([C@@H]2[C@@H](CO)N(C(C)=O)C23CN(C(=O)c2cnccn2)C3)cc1 ?
Ecoli rRNA inh: 0.8; S100A4 inh HTS: -3.7

How did CCOC(=O)COn1c(=O)c(-c2ccccc2)[n+]([O-])c2ccccc21 do in these assays?
Ecoli rRNA inh: 11.1; Vif imaging: 76.1*; Env fusion inh: -9.6; miR-122 sensor: 0.5; S100A4 inh HTS: -0.7; FN deposition inh: 1.2
